Source: PubChem BioAssay
Only some compounds are listed: those with a hit (about 1.9% of all), similar ones and a draw of the others.
NPY Y1 blocker = blocks the human neuropeptide Y Y1 receptor. P25929. inhibition, % at 3.6 µM. hit rate 1% among 200,000. HEK293-CNG Y1 cells, membrane potential fluorescence; NPY at EC95, then isoproterenol;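 active means inhibition above the campaign mean inhibition of all tested compounds plus 3 SD, cut at about 20% in these data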;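 further: 0% = DMSO wells given NPY plus isoproterenol and 100% = isoproterenol alone without NPY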
Target sequence (P25929 whole entry, looked up): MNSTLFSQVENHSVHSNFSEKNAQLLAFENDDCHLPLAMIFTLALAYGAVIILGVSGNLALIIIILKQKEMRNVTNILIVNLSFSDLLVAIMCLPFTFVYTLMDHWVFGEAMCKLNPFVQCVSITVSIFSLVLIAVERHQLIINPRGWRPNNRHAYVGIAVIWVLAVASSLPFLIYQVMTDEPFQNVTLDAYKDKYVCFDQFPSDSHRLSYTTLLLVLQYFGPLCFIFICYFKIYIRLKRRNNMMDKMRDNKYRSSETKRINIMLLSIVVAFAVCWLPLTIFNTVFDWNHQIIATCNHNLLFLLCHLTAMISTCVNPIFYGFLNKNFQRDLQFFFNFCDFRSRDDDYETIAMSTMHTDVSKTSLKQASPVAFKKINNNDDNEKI
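material = HEK293 cells with Y1 receptor plus CNG channel | also added = NPY 25 nM then isoproterenol 1 µM plus Ro 20-1724 25 µM | schedule = dye 3 h, compound 60 min room temperature, stimulation 45 min | measured by = membrane potential fluorescence | benchmarks = high control isoproterenol alone, low control NPY with isoproterenol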
NPY2 pot ag = potentiates or activates human NPY-Y2 receptor; P49146; cells expressing NPY-Y2, potentiator/agonist read-out; activation, % at 3.6 µM; hit rate 0.45% among 220,000; AID 1359; in the data active means activation above about 27%;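 further: cells stimulated with NPY near EC25 plus isoproterenol at EC100; 0% = vehicle plus submaximal agonist and 100% = vehicle plus saturating agonist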
NPY Y2 blocker = blocks the human neuropeptide Y Y2 receptor; hit rate 0.99% among 140,000; NPY-Y2 expressing cells, antagonist mode; P49146; AID 793; inhibition, % at 2.7 µM;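 further: 0% = vehicle with agonist challenge and 100% = reference antagonist with challenge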
NPY1 pot ag = potentiators or agonists of human neuropeptide Y receptor Y1 | NPY-Y1 expressing cells, potentiator/agonist activation | hit rate 0.37% among 220,000 | AID 1304 | P25929 | activation, % at 3.6 µM; in the data active means activation above about 33%, passing the limit was not always enough;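 further: cells stimulated with NPY at EC10 then isoproterenol at EC100; 0% = low agonist plus stimulus and 100% = saturating agonist plus stimulus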
NPY-Y1 ant conf = human NPY-Y1 antagonism, confirmation | shares compounds with NPY Y1 blocker | HEK293-CNG NPY-Y1, membrane potential fluorescence, cAMP; NPY challenge against isoproterenol-raised cAMP | inhibition, % at 3.6 µM | hit rate 21% among 1,200 | AID 1254; in the data active means inhibition above about 20%;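 further: 0% = vehicle with agonist plus stimulus and 100% = stimulus alone without agonist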
NPY2 antag ctr = human NPY-Y2 antagonism in NPY-Y1 counter-screen; shares compounds with NPY Y1 blocker; HEK293 NPY-Y2 CNG membrane potential fluorescence; cells given NPY, then isoproterenol; inhibition, % at 3.6 µM; hit rate 28% among 1,200;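 further: 0% = DMSO with agonist challenge and 100% = reference antagonist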
* = called active by the depositor; x = no result given. Unless noted, no stated cut-off is given here; in the data, active means inhibition above about 17%; inactive means the rest.

SMILES | NPY Y1 blocker | NPY2 pot ag | NPY Y2 blocker | NPY1 pot ag | NPY-Y1 ant conf | NPY2 antag ctr
COc1ccc(C2Nc3ccccc3C(=O)N2Cc2ccccc2)cc1COc1ccccn1 (stereo not given) | 36* | -17 | 14 | -4 | 4 | 6
COC(=O)c1cc2c(ccn2-c2ccc(F)cc2)n1Cc1ccc(OC)cc1 | 24* | 10 | 9 | -24 | 11 | 9
CC1CC(C)CN(S(=O)(=O)c2ccc(C(=O)N(c3ccccn3)C3CCCCC3)cc2)C1 (stereo not given) | 31* | -5 | x | -15 | 9 | 7
CCn1nc(NS(=O)(=O)c2ccccc2)c2cc3cccc(C)c3nc21 | 3 | 2 | 7 | -40 | x | x
COc1ccc(COc2ccccc2C(=O)Nc2ccccn2)cc1[N+](=O)[O-] | -3 | -18 | 7 | -11 | x | x
CCOC(=O)C(=CNc1cc(C)nn1-c1ccc(Cl)cc1)C(=O)OCC | 24* | 11 | 9 | 13 | 21* | 5
CC(C)=CCN1CCN(Cc2ccc(Sc3nncn3C)o2)CC1CCO (stereo not given) | 4 | 7 | x | 3 | x | x
CCc1sc(C(=O)Nc2cc(Cl)ccc2N2CCCCC2)cc1C | 21* | -3 | 8 | -5 | 1 | 6
COc1ccc(C2C(C(=O)c3cccs3)=C(O)C(=O)N2c2cccc(C)n2)cc1 (stereo not given) | x | 9 | x | 22 | x | x
O=C(CSc1ccc(Cl)cc1)N1CCN(c2ncc(C(F)(F)F)cc2Cl)CC1 | 24* | -23 | 10 | -4 | 5 | 13
Cc1ccc(C2C(C(=O)c3cccs3)=C(O)C(=O)N2c2nnc(C)s2)cc1 (stereo not given) | 27* | -16 | x | -2 | 31* | 21*
COC(=O)c1ccccc1NC(=O)c1ccc(COc2ccc(C)c(C)c2)o1 | 29* | 5 | 10 | -5 | 10 | 12
CCCC(OC(=O)CN1C(=O)COc2ccccc21)C(=O)NC1CCCC1 (stereo not given) | 24* | -20 | 11 | 2 | 1 | 4
Cc1ccc(Cn2ncc3c(N4CCN(c5ccccc5C)CC4)ncnc32)cc1 | 27* | -14 | 12 | -20 | x | x
CC(=O)c1c(C)n(-c2ccccc2)c2ccc(OCC(O)CN3CCOCC3)cc12 (stereo not given) | 5 | -24 | 14 | -26 | x | x
O=C(COC(=O)C1CCN(C(=O)c2ccc(Cl)cc2)CC1)NC1CCS(=O)(=O)C1 (stereo not given) | 1 | 13 | x | 7 | x | x
Cc1cc(Nc2ccc([N+](=O)[O-])cc2)nc2ccccc12 | 24* | 3 | x | 21 | 7 | 16
O=C(NNC(=S)NC(=O)C12CC3CC(CC(C3)C1)C2)c1ccncc1 | -7 | -2 | 3 | 20 | x | x
O=C1c2ccccc2C(=O)c2c1ccc(C(=O)N1CCCCC1)c2NCCO | 2 | 2 | -2 | 21 | x | x
O=C(CSCc1ccc(Cl)cc1)Nc1ccc(S(=O)(=O)N2CCOCC2)cc1 | -1 | 13 | -1 | 31 | x | x
CCc1ccc2nc(NC(=O)CCCc3cccs3)sc2c1 | 24* | -21 | 7 | -39 | 11 | 8
Cc1nc2ncnn2c(C)c1Cc1ccc(Cl)cc1F | 0 | -1 | -1 | -11 | x | x
CC#CCN(CC#CC)S(=O)(=O)c1ccc(-n2cnnn2)c(OC)c1 | 21* | 10 | 17 | 2 | 9 | 9
OCCC1CN(Cc2ccon2)CCN1CCc1ccccc1 (stereo not given) | -4 | -1 | x | -5 | x | x
COc1ccc(N(C)S(=O)(=O)c2cccc(C(=O)NC3CCC(C)CC3)c2)cc1 (stereo not given) | 46* | -6 | x | -3 | 27* | 15
O=C(NN1C(=O)C2C(c3ccccc3)C=CC(c3ccccc3)C2C1=O)c1cccc(Br)c1 (stereo not given) | -2 | 16 | 4 | 26 | x | x
O=C(CCN1C(=O)c2ccccc2C1=O)C1=NN[C@@H]2C(=O)N(c3ccc4c(c3)OCO4)C(=O)[C@H]12 | x | -4 | x | -5 | x | x
NNC(=O)c1sccc1OCc1cccc(C(F)(F)F)c1 | 6 | -18 | x | -33 | x | x
CCc1ccccc1NC(=O)/C(=C/c1ccco1)c1ccccc1 | 22* | 0 | 2 | 6 | 3 | 3
Cc1cccc(NC(=O)COC(=O)c2ccc3c(c2)OCO3)c1C | -5 | 8 | x | 26 | x | x
